Experimental data from different studies.
Lines come from different studies, so protocols differ.
FGFR2 N549H: Fibroblast growth factor receptor 2 (FGFR2, Homo sapiens, UniProt P21802, N549H)
FGFR2: Fibroblast growth factor receptor 2 (FGFR2, Homo sapiens, UniProt P21802)

Compound	target	assay	setting	inhibition [%]
CNc1cccc2cc(C(=O)Nc3ccc(C(=O)O)cc3)c(=O)[nH]c12	FGFR2 N549H	enzyme activity, inhibitor	10 µM	2.8
CCN(CC)CCNC(=O)c1c(C)[nH]c(/C=C2\C(=O)Nc3ccc(F)cc32)c1C	FGFR2 N549H	cell-free assay	10 µM	95
C=CC(=O)Nc1cc(Nc2nccc(Nc3cc(Cl)c(F)cc3C(C)(C)O)n2)c(OC)cc1N1CC[C@@H](N(C)C)C1	FGFR2	enzyme activity, inhibitor	1 µM	10
O=C(CSc1nc2nccnc2c(=O)n1CCc1ccccc1)Nc1nccs1	FGFR2	enzyme activity, inhibitor	10 µM	3
CNC(=O)c1cc2c(Oc3ccc(NC(=O)C4(C(=O)Nc5ccc(F)cc5)CC4)cc3)ccnc2cc1OC	FGFR2 N549H	enzyme activity, inhibitor, radiometric	1 µM	95
CCCS(=O)(=O)Nc1ccc(F)c(C(=O)c2c[nH]c3ncc(-c4ccc(Cl)cc4)cc23)c1F	FGFR2	enzyme activity, inhibitor	1 µM	< 10
Cc1ccc(Nc2nccc(N(C)c3ccc4c(C)n(C)nc4c3)n2)cc1S(N)(=O)=O	FGFR2 N549H	cell-free assay	10 µM	96
COc1cc2ncnc(Nc3ccc(Oc4ccccc4)c(C)c3C)c2cc1OC	FGFR2	enzyme activity, inhibitor	1 µM	3
CNC(=O)c1cc(Oc2ccc(NC(=O)Nc3ccc(Cl)c(C(F)(F)F)c3)cc2)ccn1	FGFR2 N549H	cell-free assay	10 µM	100
CS(=O)(=O)Nc1cccc(-c2csc(NC(=O)CSc3nc4nccnc4c(=O)n3CCc3ccccc3)n2)c1	FGFR2	enzyme activity, inhibitor	10 µM	-2
COc1cc2ncnc(Nc3ccc(Oc4ccccc4)cc3C)c2cc1OC	FGFR2	enzyme activity, inhibitor	1 µM	8
CSc1nc(C)c(-c2ccnc(Nc3ccc(N4CCOCC4)cc3)c2)[nH]1	FGFR2	cell-free assay, inhibitor	10 µM	44.9
CN(C)C1CCN(CC#Cc2nn(C3CCCC3)c3nc(NCc4ccccc4)ncc23)C1 (stereo not drawn)	FGFR2	enzyme activity, inhibitor, FRET	10 µM	46
COc1cc2nccc(Oc3ccc(NC(=O)c4c5n(n(-c6ccc(F)cc6)c4=O)CCCC5)cc3)c2cc1OC	FGFR2	enzyme activity, inhibitor	0.1 µM	0
CC/C(=N\NC(=O)NCc1cccc(O)c1)c1ccc(O)c(C)c1O	FGFR2	enzyme activity, inhibitor	0.1 µM	7.7
